Results reported in PMC9401513 (Clinical Cancer Research, 2021).

Assays:
[1] = Clinical pharmacokinetics; type: in vivo, human; details: for systemic exposure (AUCtau, Cmax) versus dose: 0.2 to 3.7 mg/kg every 3 weeks dose levels of PF-06647020; for Cmax: ADC, Cycle 1 single dose, geometric mean (geometric % CV)
[2] = test system: advanced TNBC; experiment: Objective tumor response by RECIST v1.1, TNBC; type: in vivo, human; details: every 3 weeks
Method in brief: (§1)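 Investigators assessed tumor response by RECIST v1.1 every 6 weeks (every-3-weeks cohorts) or every 8 weeks (every-2-weeks cohorts). CR and PR in expansion cohorts were confirmed by repeat assessment at least 4 weeks later, and ORR was calculated. NSCLC patients were preselected for moderate-to-high tumor PTK7 by IHC. Later TNBC patients were preselected for moderately high-to-high PTK7. Ovarian cancer patients were platinum-resistant and not preselected.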

[3] = test system: advanced NSCLC; experiment: Objective tumor response by RECIST v1.1, NSCLC; type: in vivo, human
Method in brief: as §1

[4] = test system: platinum-resistant ovarian cancer; experiment: Objective tumor response by RECIST v1.1, ovarian cancer; type: in vivo, human
Method in brief: as §1

[5] = target: CYP3A4 (Homo sapiens, UniProt P08684); experiment: Drug-drug interaction substudy with multiple-dose fluconazole; type: in vivo; details: PF-06647020 co-administered with multiple-dose fluconazole, 11 patients
Chain of CYP3A4 (P08684 whole entry): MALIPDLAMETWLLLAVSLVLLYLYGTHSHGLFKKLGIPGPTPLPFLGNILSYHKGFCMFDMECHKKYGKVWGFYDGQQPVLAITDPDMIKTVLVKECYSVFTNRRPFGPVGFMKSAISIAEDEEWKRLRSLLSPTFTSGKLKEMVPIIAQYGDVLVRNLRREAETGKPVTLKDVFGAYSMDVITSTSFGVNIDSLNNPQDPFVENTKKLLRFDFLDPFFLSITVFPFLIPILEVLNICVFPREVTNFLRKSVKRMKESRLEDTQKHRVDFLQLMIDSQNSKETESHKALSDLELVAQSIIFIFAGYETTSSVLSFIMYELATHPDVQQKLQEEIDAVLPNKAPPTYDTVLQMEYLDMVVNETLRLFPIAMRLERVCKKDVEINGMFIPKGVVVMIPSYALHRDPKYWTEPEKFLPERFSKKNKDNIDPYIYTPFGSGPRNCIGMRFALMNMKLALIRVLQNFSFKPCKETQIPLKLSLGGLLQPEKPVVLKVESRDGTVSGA
Method in brief: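 Single-dose test ADC was given alone in cycle 1 (reference) and co-administered with multiple-dose fluconazole in cycle 2 (test). Unconjugated payload exposure was measured as dose-normalized AUCinf and Cmax from noncompartmental analysis. Results were expressed as ratios of adjusted geometric means with 90% confidence intervals.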

[6] = every 2 weeks, N = 6, (95% CI), NR, not reached
[7] = every 3 weeks, N = 25, (95% CI)
[8] = every 2 weeks, N = 19, (95% CI)
[9] = every 3 weeks, N = 44, (95% CI)

B1: cofetuzumab pelidotin (conjugate, chains of the INN, looked up)
VH: QVQLVQSGPEVKKPGASVKVSCKASGYTFTDYAVHWVRQAPGKRLEWIGVISTYNDYTYNNQDFKGRVTMTRDTSASTAYMELSRLRSEDTAVYYCARGNSYFYALDYWGQGTSVTVSS
VL: EIVLTQSPATLSLSPGERATLSCRASESVDSYGKSFMHWYQQKPGQAPRLLIYRASNLESGIPARFSGSGSGTDFTLTISSLEPEDFAVYYCQQSNEDPWTFGGGTKLEIK
modifications: auristatin-0101 payload, vc linker
[1]; 2.8 mg/kg every 3 weeks
  AUC ratio between ADC and total antibody: approximately 0.9
[1]
  systemic exposure (AUCtau, Cmax) versus dose: generally increased in a dose-related manner
[1]; listed as ADC
  systemic exposure (AUCtau, Cmax) versus dose: generally increased in a dose-proportional manner
[1]; 2.8 mg/kg Q2W IV
  Cmax: 99.7 µg/mL
[1]; 2.8 mg/kg Q3W IV
  Cmax: 79.8 µg/mL
[2]; N = 29
  CR: 0 N
  PR: 6 N
[2]; N = 29, (95% CI)
  ORR: 21 (8–40) %
  mDOR: 4.3 (1.3–10.2) mo
  mPFS: 1.5 (1.4–4.3) mo
[3]; 2.8 mg/kg every 3 weeks
  PRs (number): 4
[3]; 3.2 mg/kg every 2 weeks
  PRs (number): 2
[3]; both regimens, n = 31
  overall objective response rate: 19%
[3]; every 2 weeks, N = 6
  CR: 0 N
  PR: 2 N
[3]; every 2 weeks, N = 6, (95% CI)
  ORR: 33 (4–78) %
[3]; [6]
  mDOR: NR (3.7–NR)
  mPFS: 2.7 (1.0–NR) mo
[3]; every 3 weeks, N = 25
  CR: 0 N
  PR: 4 N
[3]; [7]
  ORR: 16 (5–36) %
  mDOR: 5.7 (1.5–9.9) mo
  mPFS: 2.9 (1.4–6.1) mo
[4]; 2.1 mg/kg every 3 weeks
  CR (number): 1
[4]; 2.8 mg/kg every 2 weeks
  CR (number): 1
  PR (number): 2
[4]; 3.2 mg/kg every 2 weeks
  CR (number): 1
  PR (number): 1
[4]; both regimens, n = 63
  overall objective response rate: 27%
[4]; every 2 weeks
  patients achieving CR: 11%
  patients achieving PR: 16%
[4]; [8]
  ORR: 26 (9–51) %
  mDOR: 6.5 (3.9–8.3) mo
  mPFS: 3.8 (3.1–7.4) mo
[4]; every 3 weeks
  patients achieving CR: 7%
  patients achieving PR: 21%
[4]; [9]
  ORR: 27 (15–43) %
  mDOR: 4.2 (2.8–8.3) mo
  mPFS: 2.9 (2.3–5.5) mo
[5]
  impact of fluconazole co-administration on overall exposure: did not have a notable impact
